Results: ChEMBL document CHEMBL1127561, “Novel spirosuccinimide aldose reductase inhibitors derived from isoquinoline-1,3-diones: 2-[(4-bromo-2-fluorophenyl)methyl]-6- fluorospiro[isoquinoline-4(1H),3'-pyrrolidine]-1,2',3,5'(2H)-tetrone and congeners. 1” (J Med Chem, 1994)

Assays:
[1] = molecular target: Aldo-keto reductase family 1 member B1 (Bos taurus, UniProt P16116); test: In vitro inhibition of aldose reductase activity in a partially purified bovine lens preparation
[2] = tested on: Rattus norvegicus; test: Percentage Inhibition of galactitol accumulation in the sciatic nerve of rats fed with the dose of 25.6 mg/kg/day; format: functional
How it was run: (§1)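 Male Sprague-Dawley rats (70-90 g), six per group, fed 20% galactose chow with compound in the diet for 4 days; glucose-fed controls. After a 3-h fast, lens or sciatic nerve galactitol was measured as nmol/mg wet weight. Percent inhibition vs galactose-fed controls, mean ± SEM; ANOVA with Dunnett's test.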

[3] = Log P value by using Octanol / pH 7.4 buffer; format: physicochemical
How it was run: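 Partition measured between octanol and pH 7.4 buffer.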

[4] = molecular target: Aldo-keto reductase family 1 member B1 (Bos taurus) (UniProt P16116); test: Inhibition of aldose reductase activity in a partially purified bovine lens preparation at 10e-7 M
How it was run: (§2)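 Partially purified bovine lens aldose reductase (ammonium sulfate fractionation). NADPH oxidation read at 340 nm, 37 °C, in 30 mM sodium phosphate pH 6.2, 0.2 M LiSO4, […], 1% DMSO. Enzyme was preincubated with inhibitor for 5 min, then the reaction was started with 5 mM DL-glyceraldehyde. Duplicates; IC50 from linear regression of log concentration vs percent inhibition.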

[5] = molecular target: Aldo-keto reductase family 1 member B1 (Bos taurus) (UniProt P16116); test: Inhibition of aldose reductase activity in a partially purified bovine lens preparation at 4*10e-8 M; how it was run: as §2
[6] = tested on: Rattus norvegicus; test: Percentage Inhibition of galactitol accumulation in the lens of rats fed with the dose of 1.0 mg/kg/day; format: functional; settings: Lens of camera-type eye; how it was run: as §1
[7] = tested on: Rattus norvegicus; test: Percentage Inhibition of galactitol accumulation in the lens of rats fed with the dose of 3.0 mg/kg/day; format: functional; settings: Lens of camera-type eye; how it was run: as §1
[8] = tested on: Rattus norvegicus; test: Percentage Inhibition of galactitol accumulation in the sciatic nerve of rats fed with the dose of 1.0 mg/kg/day; format: functional; how it was run: as §1
[9] = tested on: Rattus norvegicus; test: Percentage Inhibition of galactitol accumulation in the sciatic nerve of rats fed with the dose of 3.0 mg/kg/day (values are mean of six animals); format: functional; how it was run: as §1
[10] = tested on: Rattus norvegicus; test: Percentage Inhibition of galactitol accumulation in the lens of rats fed with the dose of 1.1 mg/kg/day; format: functional; settings: Lens of camera-type eye; how it was run: as §1
[11] = tested on: Rattus norvegicus; test: Percentage Inhibition of galactitol accumulation in the sciatic nerve of rats fed with the dose of 1.1 mg/kg/day (values are mean of six animals); format: functional; how it was run: as §1
[12] = tested on: Rattus norvegicus; test: Percentage Inhibition of galactitol accumulation in the sciatic nerve of rats fed with the dose of 0.5 mg/kg/day; format: functional; how it was run: as §1

Structure (SMILES) | IC50 [1] [nM] | inhibition in vivo at 25.6 mg/kg/day [2] [%] | logD [3] | inhibition [4] [%] | inhibition [5] [%] | inhibition in vivo at 1 mg/kg/day [6] [%] | inhibition in vivo at 3 mg/kg/day [7] [%] | inhibition in vivo at 1 mg/kg/day [8] [%] | inhibition in vivo at 3 mg/kg/day [9] [%] | inhibition in vivo at 1.1 mg/kg/day [10] [%] | inhibition in vivo at 1.1 mg/kg/day [11] [%] | inhibition in vivo at 0.5 mg/kg/day [12] [%]
COc1ccc2c(c1)C(=O)N(Cc1ccc(Br)cc1F)C(=O)C21CC(=O)NC1=O (centres undefined) | 37 | 88 |  |  |  |  |  |  |  |  |  | 
CN1C(=O)c2ccccc2C2(CC(=O)NC2=O)C1=O (centres undefined) |  |  | 0.24 | 63 | 38 | 15 | 43 | 37 | 66 |  |  | 
O=C1CC2(C(=O)N1)C(=O)N(Cc1nc3cc(C(F)(F)F)ccc3s1)C(=O)c1ccccc12 (centres undefined) | 22 |  | 3.17 |  |  |  |  |  |  | 22 | 100 | 49
